Experimental data: publication PMC7888481 (Journal of natural products, 2020)
“Also recorded” adds a separate entry of the source.

Columns and labels:
Human FAAH = conditions: read-out: Human FAAH IC50; literature values ref 27; cited from earlier work
[1] = Pharmacokinetics after oral administration in rats; type: in vivo; conditions: rat, 100 mg/kg oral
In short: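 Male Sprague-Dawley rats, 8 weeks old, 250–300 g, n=4/group. Test compound given once at 100 mg/kg in 100% NEOBEE 1053 by oral gavage. Each sample added to 100 μL water with 0.1% EDTA, vortexed, stored at −80 °C, then processed and quantified by a previously reported method.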

[2] = test system: LPS-induced inflammatory pain; assay: LPS-induced inflammatory pain model; type: in vivo; conditions: rat, 100 mg/kg oral, LPS intraplantar, 6-h time-course, n=4/group
CB1 receptor = conditions: cited from earlier work
recombinant human sEH = biological target: T1, recombinant human sEH (Homo sapiens, UniProt P34913); assay: sEH inhibition assay; type: biochemical
T1 sequence (P34913 1-555): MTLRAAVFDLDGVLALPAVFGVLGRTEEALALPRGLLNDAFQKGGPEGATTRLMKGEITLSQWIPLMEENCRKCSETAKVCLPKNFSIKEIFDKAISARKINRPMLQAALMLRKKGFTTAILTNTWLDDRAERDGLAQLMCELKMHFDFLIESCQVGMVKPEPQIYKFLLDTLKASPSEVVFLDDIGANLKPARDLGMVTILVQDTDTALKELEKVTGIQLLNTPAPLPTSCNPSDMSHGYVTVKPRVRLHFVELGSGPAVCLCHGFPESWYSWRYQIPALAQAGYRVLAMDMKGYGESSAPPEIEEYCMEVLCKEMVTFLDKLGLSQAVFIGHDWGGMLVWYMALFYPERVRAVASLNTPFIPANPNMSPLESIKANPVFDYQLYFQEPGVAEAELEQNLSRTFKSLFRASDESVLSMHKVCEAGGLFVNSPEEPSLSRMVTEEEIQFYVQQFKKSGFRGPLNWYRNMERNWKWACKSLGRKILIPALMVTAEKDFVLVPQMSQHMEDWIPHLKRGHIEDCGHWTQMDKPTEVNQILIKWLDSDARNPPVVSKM
In short: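 Fluorescence assay on recombinant human sEH, test compound in serial dilution. Substrate MNPC at 5 μM final is hydrolysed to fluorescent 6-methoxynaphthaldehyde, read at λex 330 nm and λem 465 nm. IC50 determined in triplicate and the mean reported. Reference inhibitor t-TUCB run in parallel to validate the assay.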

| SMILES | IC50 (Human FAAH) [µM] | also measured |
| --- | --- | --- |
| CCCCCCCCCCCCCCCC(=O)NCc1ccccc1 [Compound 1, N-benzylpalmitamide] | > 100 |  |
| CCCCCCCCCCCCCCCCCC(=O)NCc1ccccc1 [Compound 2, N-Benzyloctadecanamide] | > 100 |  |
| CCCCCCCC/C=C\CCCCCCCC(=O)NCc1ccccc1 [Compound 3, N-Benzyloctadec-9Z-enamide] | 16.7 |  |
| CCCCC/C=C\C/C=C\CCCCCCCC(=O)NCc1ccccc1 [Compound 4, N-Benzyloctadeca-9Z,12Z-dienamide] | 10.8 | time at which concentration peaked in the blood [1]: ≤ 3 h; paw withdrawal thresholds (pain relief) relative to vehicle control ([2]; 100 mg/kg): significantly increased; also recorded: efficacious; binding to the CB1 receptor (CB1 receptor): selectively bind |
| CC/C=C\C/C=C\C/C=C\CCCCCCCC(=O)NCc1ccccc1 [Compound 5, N-Benzyloctadeca-9Z,12Z,15Z-trienamide] | 41.8 | paw withdrawal thresholds (pain relief) relative to vehicle control [2]: not significant |
| CCCCCCCC/C=C\CCCCCCCC(=O)NCc1cccc(OC)c1 [Compound 10, N-(3-Methoxybenzyl)octadec-9Z-enamide] | 11 |  |
| CCCCC/C=C\C/C=C\CCCCCCCC(=O)NCc1cccc(OC)c1 [Compound 11, N-(3-Methoxybenzyl)octadeca-9Z,12Z-dienamide] | 10.3 |  |
| CC/C=C\C/C=C\C/C=C\CCCCCCCC(=O)NCc1cccc(OC)c1 [Compound 12, N-(3-Methoxybenzyl)octadeca-9Z,12Z,15Z-trienamide] | 13.7 |  |
| CCCCC/C=C\C/C=C\CCCCCCCC(=O)NCCc1ccccc1 [Compound 18, N-Phenethyloctadeca-9Z,12Z-dienamide] |  | IC50 (recombinant human sEH): 0.028 µM |
